{"source": "ChEMBL document CHEMBL4024771", "about": "“Optimization of Orally Bioavailable Enhancer of Zeste Homolog 2 (EZH2) Inhibitors Using Ligand and Property-Based Design Strategies: Identification of Development Candidate …” (J Med Chem, 2018)", "key": {"KARPAS-422": {"test_system": "KARPAS-422", "test": "Antitumor activity against human KARPAS422 cells harboring EZH2 Y641N mutant xenografted in mouse assessed as decrease in tumor growth at 100 mg/kg, po bid", "format": "functional, organism-based"}, "[1]": {"test": "Intrinsic clearance in human liver microsomes assessed per mg protein at 1 uM preincubated for 10 mins followed by NADPH addition measured after 45 mins by LC-MS/MS analysis", "format": "ADME, microsome", "details": "liver microsomes, read-out: CLH", "in_short": "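Test compound (1 μM) with pooled liver microsomes (0.8 mg/mL protein) in 100 mM potassium phosphate pH 7.4, 10 min preincubation, started with 2 mM NADPH, 45 min at 37 °C, in triplicate. Samples quenched with cold methanol containing buspirone internal standard, analysed by LC−MS/MS. CLint derived from t1/2 of parent loss (log-linear slope).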"}, "[2]": {"test": "Passive permeability in MDCK cells at 2 uM after 90 mins by LC-MS/MS analysis", "format": "ADME, cell-based, Canis lupus familiaris", "details": "dog, MDCK; read-out: permeability", "in_short": "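Low-efflux MDCK cells (MDCK-LE) on 96-well inserts, used on day 4. Monodirectional transport of 2 μM drug in transport buffer with 0.1% DMSO at 37 °C. Donor and receiver sampled at 0 and 90 min for LC−MS/MS. Donor pH 6.5 and 7.4, receiver pH 7.4.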"}, "Mus musculus [3]": {"test_system": "Mus musculus", "test": "Toxicity in mouse xenografted with human KARPAS422 cells harboring EZH2 Y641N mutant assessed as change in body weight at 100 to 300 mg/kg, po bid", "format": "organism-based", "details": "in vivo"}, "Mus musculus [4]": {"test_system": "Mus musculus", "test": "In vivo inhibition of EZH2 in mouse xenografted with human KARPAS422 cells harboring EZH2 Y641N mutant assessed as reduction in H3K27me3 level in tumor at 100 mg/kg, po bid measured 4 hrs post last dose on day 9 relative to control", "format": "functional", "details": "KARPAS-422, po", "in_short": "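Mice bearing Karpas-422 (EZH2 Y641N) xenografts were dosed with crystalline suspension orally twice daily (7 h/17 h) or subcutaneously once daily. Tumors were collected on day 9, 4 h after the last dose, for H3K27me3 quantification.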"}, "[5]": {"test": "Clearance in mouse hepatocytes assessed per million cells", "format": "ADME, cell-based, Hepatocyte", "details": "read-out: CLH"}, "Cytochrome P450 1A2": {"biological_target": "T1, Cytochrome P450 1A2 (Homo sapiens, UniProt P05177)", "T1 sequence (P05177 whole entry)": "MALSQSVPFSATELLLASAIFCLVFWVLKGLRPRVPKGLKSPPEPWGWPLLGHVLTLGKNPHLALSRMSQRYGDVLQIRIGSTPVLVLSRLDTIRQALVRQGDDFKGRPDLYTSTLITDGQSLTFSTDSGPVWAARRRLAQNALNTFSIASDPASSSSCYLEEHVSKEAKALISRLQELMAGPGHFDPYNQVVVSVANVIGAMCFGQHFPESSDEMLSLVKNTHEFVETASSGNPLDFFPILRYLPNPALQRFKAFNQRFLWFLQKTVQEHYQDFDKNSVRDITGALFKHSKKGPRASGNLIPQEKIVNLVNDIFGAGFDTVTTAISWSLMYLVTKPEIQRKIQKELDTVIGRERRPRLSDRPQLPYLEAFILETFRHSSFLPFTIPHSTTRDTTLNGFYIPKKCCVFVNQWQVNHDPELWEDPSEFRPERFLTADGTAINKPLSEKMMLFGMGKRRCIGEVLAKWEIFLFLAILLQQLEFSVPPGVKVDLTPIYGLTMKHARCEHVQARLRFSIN", "test": "Inhibition of CYP1A2 (unknown origin)", "format": "ADME"}, "Cytochrome P450 2C8": {"biological_target": "T2, Cytochrome P450 2C8 (Homo sapiens, UniProt P10632)", "T2 sequence (P10632 whole entry)": "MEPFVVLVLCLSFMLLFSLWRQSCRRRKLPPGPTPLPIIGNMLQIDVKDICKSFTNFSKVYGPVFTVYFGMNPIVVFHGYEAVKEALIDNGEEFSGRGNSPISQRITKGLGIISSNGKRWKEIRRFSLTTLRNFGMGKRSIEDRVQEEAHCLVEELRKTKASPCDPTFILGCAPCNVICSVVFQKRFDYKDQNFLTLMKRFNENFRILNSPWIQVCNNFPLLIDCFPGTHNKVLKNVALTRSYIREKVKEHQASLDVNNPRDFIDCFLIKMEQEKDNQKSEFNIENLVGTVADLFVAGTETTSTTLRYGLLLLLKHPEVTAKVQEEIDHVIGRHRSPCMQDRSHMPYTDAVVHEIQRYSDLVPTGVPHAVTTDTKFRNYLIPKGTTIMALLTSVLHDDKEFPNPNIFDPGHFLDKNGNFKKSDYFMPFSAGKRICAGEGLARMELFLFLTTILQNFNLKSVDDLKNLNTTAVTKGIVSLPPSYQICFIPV", "test": "Inhibition of CYP2C8 (unknown origin)", "format": "ADME"}, "Cytochrome P450 2C19": {"biological_target": "Cytochrome P450 2C19 (Homo sapiens, UniProt P33261)", "sequence (P33261 whole entry)": "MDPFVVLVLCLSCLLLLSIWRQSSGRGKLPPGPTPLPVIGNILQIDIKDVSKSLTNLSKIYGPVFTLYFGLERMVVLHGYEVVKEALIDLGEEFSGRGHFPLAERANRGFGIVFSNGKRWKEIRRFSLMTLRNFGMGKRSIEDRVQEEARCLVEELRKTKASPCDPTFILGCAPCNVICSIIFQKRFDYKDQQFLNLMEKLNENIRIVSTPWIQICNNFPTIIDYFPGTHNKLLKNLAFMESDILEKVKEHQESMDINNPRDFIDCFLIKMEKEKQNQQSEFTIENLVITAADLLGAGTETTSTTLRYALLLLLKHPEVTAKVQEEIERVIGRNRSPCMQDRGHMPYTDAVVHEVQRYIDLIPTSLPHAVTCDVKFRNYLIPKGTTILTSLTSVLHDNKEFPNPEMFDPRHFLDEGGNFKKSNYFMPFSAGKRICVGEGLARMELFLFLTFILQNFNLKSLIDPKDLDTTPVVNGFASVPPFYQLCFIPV", "test": "Inhibition of CYP2C19 (unknown origin)", "format": "ADME"}, "Cytochrome P450 2D6": {"biological_target": "Cytochrome P450 2D6 (Homo sapiens, UniProt P10635)", "sequence (P10635 whole entry)": "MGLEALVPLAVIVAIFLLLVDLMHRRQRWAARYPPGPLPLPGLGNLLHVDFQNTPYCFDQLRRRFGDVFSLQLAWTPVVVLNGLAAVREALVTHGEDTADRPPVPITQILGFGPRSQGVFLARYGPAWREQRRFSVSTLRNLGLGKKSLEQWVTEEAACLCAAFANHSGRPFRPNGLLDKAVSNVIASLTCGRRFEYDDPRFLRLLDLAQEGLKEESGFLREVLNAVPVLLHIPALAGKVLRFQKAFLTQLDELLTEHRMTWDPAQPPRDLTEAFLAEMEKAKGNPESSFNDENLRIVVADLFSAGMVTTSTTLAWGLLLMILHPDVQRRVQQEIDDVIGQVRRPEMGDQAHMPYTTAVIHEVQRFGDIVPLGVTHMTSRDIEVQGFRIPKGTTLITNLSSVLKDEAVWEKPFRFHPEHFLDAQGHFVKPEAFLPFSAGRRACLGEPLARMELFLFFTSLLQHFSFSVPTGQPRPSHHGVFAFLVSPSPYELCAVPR", "test": "Inhibition of CYP2D6 (unknown origin)", "format": "ADME"}, "[6]": {"biological_target": "Voltage-gated inwardly rectifying potassium channel KCNH2 (Homo sapiens, UniProt Q12809)", "sequence (Q12809 whole entry)": "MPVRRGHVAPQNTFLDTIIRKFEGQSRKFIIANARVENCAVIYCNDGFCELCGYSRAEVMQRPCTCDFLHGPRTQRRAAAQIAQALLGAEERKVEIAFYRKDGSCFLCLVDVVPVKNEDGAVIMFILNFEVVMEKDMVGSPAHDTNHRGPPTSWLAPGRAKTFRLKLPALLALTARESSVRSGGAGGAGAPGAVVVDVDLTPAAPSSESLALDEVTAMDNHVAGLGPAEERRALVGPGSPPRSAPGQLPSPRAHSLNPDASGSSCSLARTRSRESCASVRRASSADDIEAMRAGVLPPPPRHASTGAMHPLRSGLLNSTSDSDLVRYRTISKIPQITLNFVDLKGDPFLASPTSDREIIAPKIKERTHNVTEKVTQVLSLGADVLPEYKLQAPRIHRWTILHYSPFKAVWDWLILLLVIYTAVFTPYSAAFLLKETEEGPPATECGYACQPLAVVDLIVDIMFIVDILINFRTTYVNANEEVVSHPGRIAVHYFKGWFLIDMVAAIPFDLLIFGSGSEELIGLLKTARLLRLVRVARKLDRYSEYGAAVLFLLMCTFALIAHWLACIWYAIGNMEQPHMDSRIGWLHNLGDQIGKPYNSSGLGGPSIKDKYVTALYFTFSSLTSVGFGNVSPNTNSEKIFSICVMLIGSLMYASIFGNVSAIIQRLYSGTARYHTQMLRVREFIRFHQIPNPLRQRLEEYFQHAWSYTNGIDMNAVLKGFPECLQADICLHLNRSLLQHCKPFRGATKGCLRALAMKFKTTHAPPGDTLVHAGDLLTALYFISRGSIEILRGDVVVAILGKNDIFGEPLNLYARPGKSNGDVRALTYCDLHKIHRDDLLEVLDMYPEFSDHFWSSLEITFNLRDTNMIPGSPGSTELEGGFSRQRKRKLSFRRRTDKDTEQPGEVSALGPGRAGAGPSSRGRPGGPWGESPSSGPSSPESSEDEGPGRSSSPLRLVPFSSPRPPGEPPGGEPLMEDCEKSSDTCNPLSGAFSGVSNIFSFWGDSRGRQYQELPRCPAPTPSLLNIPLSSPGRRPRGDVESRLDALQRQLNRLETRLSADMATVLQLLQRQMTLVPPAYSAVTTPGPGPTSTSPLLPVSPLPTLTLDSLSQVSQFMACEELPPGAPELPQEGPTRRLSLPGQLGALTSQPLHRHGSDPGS", "test": "Inhibition of human ERG"}, "[7]": {"biological_target": "T3, Histone-lysine N-methyltransferase EZH1 (Homo sapiens, UniProt Q92800)", "T3 sequence (Q92800 whole entry)": "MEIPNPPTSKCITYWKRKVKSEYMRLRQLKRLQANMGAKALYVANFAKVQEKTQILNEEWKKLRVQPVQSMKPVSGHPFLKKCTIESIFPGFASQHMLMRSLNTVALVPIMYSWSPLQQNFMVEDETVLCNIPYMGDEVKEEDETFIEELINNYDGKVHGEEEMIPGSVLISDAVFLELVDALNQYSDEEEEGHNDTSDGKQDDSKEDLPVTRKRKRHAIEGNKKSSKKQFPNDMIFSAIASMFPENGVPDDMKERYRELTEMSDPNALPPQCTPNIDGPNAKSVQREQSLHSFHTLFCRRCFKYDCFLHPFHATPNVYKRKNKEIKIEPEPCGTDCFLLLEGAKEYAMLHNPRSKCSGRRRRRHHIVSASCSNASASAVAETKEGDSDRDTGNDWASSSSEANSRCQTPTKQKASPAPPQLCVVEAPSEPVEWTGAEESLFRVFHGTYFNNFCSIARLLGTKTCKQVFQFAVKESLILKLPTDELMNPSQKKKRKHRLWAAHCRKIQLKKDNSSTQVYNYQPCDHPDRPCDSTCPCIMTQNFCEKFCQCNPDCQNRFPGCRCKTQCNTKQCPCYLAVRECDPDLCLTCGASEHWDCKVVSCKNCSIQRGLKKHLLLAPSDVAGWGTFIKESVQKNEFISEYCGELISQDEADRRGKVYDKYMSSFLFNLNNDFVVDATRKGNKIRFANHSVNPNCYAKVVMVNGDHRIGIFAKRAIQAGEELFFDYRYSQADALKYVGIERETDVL", "test": "Binding affinity to EZH1 (unknown origin)"}, "[8]": {"biological_target": "T4, Histone-lysine N-methyltransferase EZH2 (Homo sapiens, UniProt Q15910)", "test": "Binding affinity to EZH2 (unknown origin)"}, "[9]": {"biological_target": "T4, Histone-lysine N-methyltransferase EZH2"}}, "note": "Active and inactive are the calls of the source. The calls are words filed in the database; no cut-off is given here."}
{"compound": "COc1cc(C)[nH]c(=O)c1CN1CCc2c(Cl)cc([C@H](OC)C3COC3)c(Cl)c2C1=O", "note": "[MEVROMETOSTAT]", "values": [{"measurement": "TGI", "setting": "KARPAS-422", "result": "Active"}, {"measurement": "microsomal CLint at 1 µM", "setting": "[1]", "result": 39, "unit": "µL/min/mg"}, {"measurement": "Papp at […], 2 µM", "setting": "[2]", "result": 4.8, "unit": "×10⁻⁶ cm/s"}, {"measurement": "Activity", "setting": "Mus musculus [3]", "result": "Non-Toxic"}, {"measurement": "inhibition in vivo at 100 mg/kg", "setting": "Mus musculus [4]", "result": 45.4, "unit": "%"}, {"measurement": "hepatocyte CLint", "setting": "[5]", "result": 60.1, "unit": "µL/min/1e6 cells"}, {"measurement": "IC50", "setting": "Cytochrome P450 1A2", "result": "> 30", "unit": "µM"}, {"measurement": "IC50", "setting": "Cytochrome P450 2C8", "result": "> 30", "unit": "µM"}, {"measurement": "IC50", "setting": "Cytochrome P450 2C19", "result": "> 30", "unit": "µM"}, {"measurement": "IC50", "setting": "Cytochrome P450 2D6", "result": "> 30", "unit": "µM"}, {"measurement": "IC50", "setting": "[6]", "result": "> 100", "unit": "µM"}, {"measurement": "Ki", "setting": "[7]", "result": 0.07, "unit": "µM"}, {"measurement": "Ki", "setting": "[8]", "result": "< 0.0001", "unit": "µM"}, {"measurement": "T1/2", "setting": "[9]", "result": 22, "unit": "h"}]}
